Here are results for 5 compounds from ChEMBL document CHEMBL3745670, “Synthesis and biological evaluation of novel lipoamino acid derivatives” (Bioorg Med Chem Lett, 2016).

Broadly, the MIC is the lowest concentration found to suppress growth. By IC50 is commonly meant the concentration at which inhibition is half-maximal. A high value points to weaker potency. For orientation: MBC means the lowest tested concentration that kills the bacteria rather than only halting them.

One assay has as its system Candida albicans. The assay is described as follows: Antifungal activity against Candida albicans MTCC 3017 after 24 hrs by well diffusion assay. The assay is classed as functional. As to conditions: MTCC 3017, 24 h. In a few lines:
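Well diffusion screen against Candida and related fungal strains. Read-out is MIC in µg/mL, with miconazole as the reference drug.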
(Agar diffusion results depend on both activity and mobility in agar.)

Assay [1] has as its system Staphylococcus aureus. The assay is described as follows: Antibacterial activity against Staphylococcus aureus MLS-16 MTCC 2940 after 24 hrs by well diffusion assay. The assay is classed as functional. As to conditions: MLS-16 MTCC 2940, 24 h.
Assay [2] deals with Micrococcus luteus. As to the kind of experiment: Antibacterial activity against Micrococcus luteus MTCC 2470 after 24 hrs by well diffusion assay. The assay is classed as functional. Particulars: MTCC 2470, 24 h.
Assay [3] deals with Bacillus subtilis. As to the kind of experiment: Antibacterial activity against Bacillus subtilis MTCC 121 after 24 hrs by well diffusion assay. Format: functional. As to conditions: MTCC 121, 24 h.
Another assay relates to Raoultella planticola. The assay is described as follows: Antibacterial activity against Klebsiella planticola MTCC 530 after 24 hrs by well diffusion assay. As to conditions: MTCC 530, 24 h. The assay is classed as functional.
The subject of assay [4] is Staphylococcus aureus. The assay is described as follows: Antibacterial activity against Staphylococcus aureus MTCC 96 after 24 hrs by well diffusion assay. Format: functional. As to conditions: MTCC 96, 24 h.
A further assay deals with Pseudomonas aeruginosa. The assay is described as follows: Antibacterial activity against Pseudomonas aeruginosa MTCC 2453 after 24 hrs by well diffusion assay. Format: functional. As to conditions: MTCC 2453, 24 h.
In another assay the test system is Escherichia coli. As to the kind of experiment: Antibacterial activity against Escherichia coli MTCC 739 after 24 hrs by well diffusion assay. Format: functional. As to conditions: MTCC 739, 24 h.
The test system of assay [5] is Micrococcus luteus. The assay is described as follows: Antibiofilm activity against Micrococcus luteus MTCC 2470 after 24 hrs by crystal violet staining based method. The assay is classed as functional, organism-based. Particulars: MTCC 2470, 24 h. In a few lines: (§1)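 Biofilm inhibition was tested on the four Gram-positive strains, using crystal violet staining.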

Assay [6] deals with Micrococcus luteus. The assay is described as follows: Bactericidal activity against Micrococcus luteus MTCC 2470 after 24 hrs. Format: functional. Particulars: MTCC 2470, 24 h. In a few lines:
(§2)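 Minimum bactericidal concentration was determined on four Gram-positive strains, for the compounds active in the preliminary antibacterial screen.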

Assay [7] relates to Bacillus subtilis. As to the kind of experiment: Bactericidal activity against Bacillus subtilis MTCC 121 after 24 hrs by well diffusion assay. Format: functional. As to conditions: MTCC 121, 24 h. An outline of the steps: as §2
The subject of assay [8] is Bacillus subtilis. The assay is described as follows: Antibiofilm activity against Bacillus subtilis MTCC 121 after 24 hrs by well diffusion assay by crystal violet staining based method. As to conditions: MTCC 121, 24 h. The assay is classed as functional, organism-based. An outline of the steps:
as §1

The test system of another assay is MDA-MB-231. As to the kind of experiment: Cytotoxicity against human MDA-MB-231 cells by MTT assay. Format: functional, cell-based.
The nature of assay [9]: Cytotoxicity against human DU145 cells by MTT assay. The assay is classed as functional, cell-based. As to conditions: DU-145. In general terms: Formazan colour is commonly taken as a measure of viable cells.
Another assay relates to HepG2. The assay is described as follows: Cytotoxicity against human HepG2 cells by MTT assay. Format: functional, cell-based.
Assay [10] in a line: Cytotoxicity against human SKOV3 cells by MTT assay. Format: functional, cell-based. Particulars: SK-OV-3.
Assay [11] has as its system Staphylococcus aureus. As to the kind of experiment: Antibiofilm activity against Staphylococcus aureus MTCC 96 after 24 hrs by crystal violet staining based method. As to conditions: MTCC 96, 24 h. The assay is classed as functional, organism-based. An outline of the steps: as §1
Assay [12] deals with Staphylococcus aureus. The assay is described as follows: Bactericidal activity against Staphylococcus aureus MTCC 96 after 24 hrs. The assay is classed as functional. Particulars: MTCC 96, 24 h. In a few lines:
as §2

The structures appear in SMILES notation. Values after ≈ are worked out from the molar mass of the structure shown.

Turning to `CCCCCCCCC(CCCCCCCCC(=O)OC)SCC(=O)N[C@H](C(=O)OC)c1c[nH]c2ccccc12` (some centres undefined), the minimum inhibitory concentration (MIC) with Candida albicans, in the assay on Staphylococcus aureus [1], with Micrococcus luteus [2], with Bacillus subtilis [3], with Raoultella planticola and in the assay with Staphylococcus aureus [4] was above 125 µg/mL in each case. In addition, the minimal inhibitory concentration (MIC) with Pseudomonas aeruginosa and with Escherichia coli was above 125 µg/mL each time.
For the compound `CCCCCCCCC(CCCCCCCCC(=O)OC)SCC(=O)N[C@H](C(=O)OC)c1c[nH]cn1` (some centres undefined), the MIC with Candida albicans was above 125 µg/mL; against Staphylococcus aureus [1] it was above 125 µg/mL; against Micrococcus luteus [2], 3.9 µg/mL (≈ 7.42 µM); against Bacillus subtilis [3], 3.9 µg/mL (≈ 7.42 µM); in the assay on Raoultella planticola it was above 125 µg/mL; with Staphylococcus aureus [4], above 125 µg/mL. For the same compound, the MIC against Pseudomonas aeruginosa and in the assay on Escherichia coli was above 125 µg/mL each time. The IC50 was found to be 2.1 µM in the assay on Micrococcus luteus [5] and 1.9 µM in the assay with Bacillus subtilis [8]. Also, the minimal bactericidal concentration (MBC) is 7.8 µg/mL (≈ 14.8 µM) in the assay on Micrococcus luteus [6] and 3.9 µg/mL (≈ 7.42 µM) in the assay on Bacillus subtilis [7].
Consider `CCCCCCCCC(CCCCCCCCC(=O)OC)SCC(=O)N[C@H](C(=O)OC)[C@@H](C)CC` (some centres undefined), for which the MIC is above 125 µg/mL against Candida albicans; above 125 µg/mL against Staphylococcus aureus [1]; 31.2 µg/mL (≈ 60.5 µM) with Micrococcus luteus [2]; above 125 µg/mL with Bacillus subtilis [3]; above 125 µg/mL against Raoultella planticola; 31.2 µg/mL (≈ 60.5 µM) with Staphylococcus aureus [4]. The minimal inhibitory concentration (MIC) against Pseudomonas aeruginosa and in the assay with Escherichia coli was above 125 µg/mL each time. The IC50 in the assay with Micrococcus luteus [5] came out at 16.8 µM; with MDA-MB-231 it was 22.4 µM; in assay [9], 19 µM; in the assay with HepG2, 15.3 µM; in assay [10] it was 16.4 µM; with Staphylococcus aureus [11], 21.5 µM. Besides, the MBC against Micrococcus luteus [6] and against Staphylococcus aureus [12] was 31.2 µg/mL (≈ 60.5 µM) each time.
For the compound `CCCCCCCCC(CCCCCCCCC(=O)OC)SCC(=O)NCC(=O)OC` (centres undefined), the MIC with Candida albicans is 31.2 µg/mL (≈ 67.9 µM); with Staphylococcus aureus [1] it was above 125 µg/mL; against Micrococcus luteus [2], 15.6 µg/mL (≈ 33.9 µM); against Bacillus subtilis [3], 7.8 µg/mL (≈ 17 µM); in the assay with Raoultella planticola, above 125 µg/mL; in the assay on Staphylococcus aureus [4], above 125 µg/mL. For the same compound, the MIC with Pseudomonas aeruginosa and in the assay with Escherichia coli was above 125 µg/mL throughout. Further, the concentration for half-maximal inhibition (IC50) turned out to be 8.2 µM in the assay on Micrococcus luteus [5]; 31.4 µM with MDA-MB-231; 30.8 µM in assay [9]; 29.6 µM in the assay on HepG2; 25.2 µM in [10]; 4.4 µM in the assay on Bacillus subtilis [8]. The values for the minimal bactericidal concentration (MBC) with Micrococcus luteus [6] and in the assay with Bacillus subtilis [7] were 31.2 µg/mL (≈ 67.9 µM) and 3.9 µg/mL (≈ 8.48 µM), respectively.
Regarding `CCCCCCCCC(CCCCCCCCC(=O)OC)SCC(=O)N[C@@H](Cc1ccccc1)C(=O)OC` (some centres undefined), the MIC against Candida albicans, with Staphylococcus aureus [1], with Micrococcus luteus [2], in the assay with Bacillus subtilis [3], in the assay with Raoultella planticola and against Staphylococcus aureus [4] was above 125 µg/mL in each case. Besides, the minimum inhibitory concentration (MIC) against Pseudomonas aeruginosa and in the assay on Escherichia coli was above 125 µg/mL in each case. In addition, the IC50 with MDA-MB-231 was 38.6 µM; in assay [9] it was 49.1 µM; in the assay on HepG2, 33.6 µM; in [10], 42.5 µM.
